From PubChem
Vif inh – blocks HIV Vif function; HEK293T cells, Vif self-association by quenched fluorescence, imaging, 24 h; inhibition, % at 7.49 µM; 340,000 compounds, 0.35% hits; AID 602346; in the data active = inhibition above about 50%, passing the limit was not always enough
UCH37 inh – inhibitors of human deubiquitinating enzyme UCH37 | Q9Y5K5 | purified proteasome/UCH37, Ub-AMC cleavage fluorescence | inhibition, % (concentration not given with the values) | 330,000 compounds, 0.33% hits;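 active = mean inhibition over replicate wells above about 20%, limit read from the data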;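 note: 0% = compound-free wells with enzyme and 100% = wells lacking proteasome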
Target sequence (Q9Y5K5 whole entry, looked up): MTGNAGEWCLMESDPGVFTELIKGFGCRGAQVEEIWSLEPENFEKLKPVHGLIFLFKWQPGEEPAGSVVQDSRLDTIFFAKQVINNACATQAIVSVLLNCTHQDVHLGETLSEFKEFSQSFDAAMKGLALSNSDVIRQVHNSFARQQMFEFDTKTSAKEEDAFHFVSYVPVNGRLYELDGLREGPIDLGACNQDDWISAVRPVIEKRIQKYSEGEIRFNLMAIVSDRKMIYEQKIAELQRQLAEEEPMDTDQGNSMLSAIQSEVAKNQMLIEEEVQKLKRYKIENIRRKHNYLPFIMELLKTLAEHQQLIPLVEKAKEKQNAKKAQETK
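system = Proteasome-associated human UCH37 deubiquitinase | amount = 0.15 nM proteasome as dispensed | medium = pH 7.4 Tris-HCl (50 mM) with ovalbumin, ATP-MgCl2, DTT | incubation = 30 min preincubation with enzyme, 25 min cleavage at room temperature | detection = AMC fluorescence 355/460 nm | read-out basis = percent inhibition | controls = no-proteasome and no-compound wells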
N-glyco inh – N-linked glycosylation inhibition. reporter increase, % at 12.5 µM. D54 ERlucT glycosylation luciferase reporter, 24 h; percent of 100 nM tunicamycin response. 360,000 compounds, 0.23% hits. AID 588692;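 active = mean luciferase reporter signal, scaled so untreated is 0 and the glycosylation-blocking control 100, at or above a set limit in every replicate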;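 note: luciferase carries N-glycosylation sites so blocking glycosylation raises the light; 0% = median of neutral control wells and 100% = median of 100 nM tunicamycin wells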
bovine MsrA act – bovine methionine sulfoxide reductase A activation; purified bovine MsrA, absorbance read-out; activation, % at 10.6 µM; 360,000 compounds, 0.3% hits; AID 602163; in the data active = activation above about 7.5%;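 note: 0% = vehicle and 100% = reference activator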
MsrA inh – inhibitors of bovine MsrA; purified bovine MsrA, absorbance read-out; inhibition, % at 15.5 µM; 360,000 compounds, 0.75% hits; AID 651718; in the data active = inhibition above about 4.5%;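 note: 0% = vehicle wells with enzyme and 100% = reference inhibitor wells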
aDG glyco act – increases alpha dystroglycan glycosylation | Pro5-aDG cells, alpha-DG glycosylation AlphaScreen (IIH6); 0% Pro5, 100% B10-LARGE cell signal | activation, % at 10 µM | 360,000 compounds, 0.22% hits | AID 624168;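 active = activation of at least 8% versus controls, or a plate z-score of at least 8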;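 note: Pro5 are CHO cells carrying HIG-tagged alpha-DG that lacks glycosylation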
MsrA act confirm – confirmation of bovine methionine sulfoxide reductase A activators. shares compounds with bovine MsrA act. purified bovine MsrA, absorbance read-out. activation, % at 10.6 µM. 1,000 compounds, 12% hits. AID 602270; in the data active = activation above about 4%;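 note: enzyme coupled to thioredoxin and thioredoxin reductase with NADPH; 0% = vehicle wells and 100% = reference activator wells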
Active calls of the source: *; nt = no result given. An excerpt weighted towards active compounds, which were near 1.9% of everything screened.

SMILES	Vif inh	UCH37 inh	N-glyco inh	bovine MsrA act	MsrA inh	aDG glyco act	MsrA act confirm
CC/C(=N/NC(=O)c1ccc(Br)o1)c1ccc(Cl)cc1	-5	nt	1	8.3*	0	0	0
COc1cccc2cc(C(N)=O)c(=NNC(=O)COc3ccc(Cl)cc3)oc12	nt	3	nt	nt	nt	nt	nt
Cc1cc(C(=O)NN=Cc2c(C)[nH]c3ccccc23)n[nH]1	nt	5	nt	nt	nt	nt	nt
O=C(N/N=C/C(Cl)=C/c1ccc([N+](=O)[O-])cc1)C(=O)Nc1ccc(C(=O)O)cc1	4	nt	0	-5	2	0	nt
C=CCN1C(=O)c2ccccc2C1(O)Cc1ccccc1 (configuration not stated)	2	-2	2	11*	0	0	-4
CC1CCN(C2=C(NS(=O)(=O)c3ccccc3)C(=O)c3ccccc3C2=O)CC1	-2	3	5	-1	0	0	nt
COC(=O)c1cnn(-c2ccc(Cl)cc2)c1C=NNC(N)=S	nt	4	nt	nt	nt	nt	nt
C#CCN1C=C(C(=O)OCC)C(C)NS1(=O)=O (configuration not stated)	-7	-2	-1	-1	0	0	nt
COC(=O)c1cccc(S(=O)(=O)N2CCC(c3nc4ccccc4o3)CC2)c1	5	3	-1	-9	-1	0	nt
CN(C)S(=O)(=O)c1cccc(NC(=S)NC(=O)c2ccco2)c1	24	-1	-1	11*	0	0	-4
Cc1ccc(/C(O)=C2/C(=O)C(=O)N(CCN3CCOCC3)C2c2cccnc2)cc1 (configuration not stated)	8	13	0	1	2	0	nt
COc1cccc(-n2cn[nH]c2=S)c1	-6	1	2	7.8*	1	0	0
Cc1cccc(C)c1NC(=O)N1CCC(n2c(=O)[nH]c3ccccc32)CC1	-6	3	-2	7.8*	-1	0	-1
Cc1cccc(-c2n[nH]c(=S)n2N=C/C=C/c2ccco2)c1	nt	9	nt	nt	nt	nt	nt
S=c1[nH]nc(-c2cccnc2)n1/N=C/c1cccs1	41	nt	1	10*	0	0	-2
Cc1ccc(C2CC2c2n[nH]c(=S)n2-c2ccc(C)cc2)cc1 (configuration not stated)	-5	0	-1	3	2	0	nt
CC1CCN(CCCNC(=O)c2coc3nc4ccccc4nc23)CC1	-3	-77	-4	9.0*	1	0	-2
CC(=O)Nc1nc(SCC(=O)NCC2CCCO2)[nH]c(=O)c1NC(=O)c1cccs1 (configuration not stated)	6	1	2	-15	0	0	nt
Cc1c(Cl)cccc1-c1ccc(CNCc2ccccn2)o1	4	7	1	7.7*	1	0	-1
CC(=NNC(=O)c1ccncc1)c1cc2ccccc2oc1=O	nt	4	nt	nt	nt	nt	nt
CSc1ccc(-c2nc(O)c3cnccn23)cc1	-3	0	2	10*	3	0	-4
O=c1[nH]c(=S)[nH]cc1Oc1ccc(Cl)cc1Cl	-1	3	0	8.8*	0	0	4.7*
Cc1ccc(-n2sc3ccccc3c2=O)cc1	2	6	-5	13*	0	1	2
O=C(CSc1nnc(Cc2ccccc2)o1)NCCN1C(=O)CSC1=O	nt	0	0	19*	-1	0	-1
O=c1c2ccc(F)cc2sn1-c1ccccc1	-9	nt	0	13*	1	0	8.0*
SMILES	Vif inh	UCH37 inh	N-glyco inh	bovine MsrA act	MsrA inh	aDG glyco act	MsrA act confirm
O=C(Cc1ccccc1)N/N=C/c1ccc([N+](=O)[O-])s1	0	nt	0	7.9*	2	3	1
Cc1cc(NC(=O)CCSc2nc(-c3ccco3)cc(C(F)(F)F)n2)n(-c2ccccc2)n1	16	-7	-2	18*	0	0	1
CN(CC/C=C1/c2ccccc2CSc2ccccc21)CCCO	-10	6	0	-2	-1	1	nt
COc1cccc(C=NNC(=O)CCn2nnc3ccccc32)c1	nt	4	nt	nt	nt	nt	nt
CC(=O)N/C(=C\c1ccccc1)C(=O)N1CCOCC1	1	5	0	-10	0	0	nt
C=CCOc1ccc(C(CC)=NO)c(OC)c1	nt	1	nt	nt	nt	nt	nt
C#CCNC(=O)C1=C[C@@H](c2ccc3c(c2)OCO3)C[C@@H](OCc2ccc(CO)cc2)O1	0	2	1	8.5*	0	0	1
O=C(COc1ccccc1)Nc1ccc([N+](=O)[O-])cc1	1	3	3	20*	2	0	2
COc1ccccc1C=NNC(=O)COCC(=O)NN=Cc1ccccc1OC	nt	6	nt	nt	nt	nt	nt
COc1ccccc1NC(=O)c1ccccc1Nc1ccccc1	3	3	-4	10*	0	0	-1
COc1ccc(C=NNS(=O)(=O)c2ccc(C)cc2)cc1OC(=O)c1ccc(C)cc1	nt	5	nt	nt	nt	nt	nt
CC1(CC(=O)NN=Cc2ccc(-c3cccc(C(F)(F)F)c3)o2)OCCO1	nt	-4	nt	nt	nt	nt	nt
Cc1onc(C(=O)N2C(C)CCCC2C)c1[N+](=O)[O-] (configuration not stated)	-4	5	0	8.8*	1	0	-1
Cc1ccc(S(=O)(=O)Nc2ccc3c4c(cccc24)CC3)c(C)c1	3	6	9	0	0	2	nt
O=C(O)C1=NOC(CNC(=O)c2ccccc2Cl)C1 (configuration not stated)	-4	1	2	11*	-1	0	3
CC(=O)Nc1ccc2nc(-c3ccco3)[nH]c2c1	3	-45	0	-1	1	0	nt
N#CC(=NNc1cccc(Cl)c1)C(=O)c1ccccc1	nt	7	nt	nt	nt	nt	nt
CC(=O)Nc1ccc(OCC(=O)NCCc2ccccc2)cc1	-1	3	2	7.8*	1	0	0
COc1ccc(/C=C/C(=O)NCCc2ccc(S(N)(=O)=O)cc2)cc1	6	1	1	13*	0	0	-5
CCOC(=O)Cn1nc(C)c(NC(=O)COc2ccccc2)c1C	4	2	1	8.0*	-1	0	2
CCOC(=O)c1[nH]c(C)c(C(=O)Nc2ccccc2C)c1C	30	6	19	-4	1	0	nt
CC(C)c1ccc(/C=N/NC(=O)c2ccccc2Cl)cc1	1	nt	24	13*	1	1	-4
COc1c(C=NNC(=O)c2ccccc2O)c(CCN(C)C(C)=O)cc2c1OCO2	nt	5	nt	nt	nt	nt	nt
O=C1CN(C(=O)c2ccc(Br)o2)C(c2ccccc2)c2cc(F)ccc2N1 (configuration not stated)	5	0	5	12*	0	0	-3
Cc1noc(C)c1S(=O)(=O)NC1CCN(Cc2ccccc2)CC1	3	-1	0	10*	-1	0	-1
CCOc1ccc(NC(=O)CCC(=O)NN=C2CCCc3ccccc32)cc1	nt	5	nt	nt	nt	nt	nt
